# Published values of several laboratories.
# Target: Receptor-interacting serine/threonine-protein kinase 1 (RIPK1, Homo sapiens, UniProt Q13546)
# One construct used (Q13546 1-671): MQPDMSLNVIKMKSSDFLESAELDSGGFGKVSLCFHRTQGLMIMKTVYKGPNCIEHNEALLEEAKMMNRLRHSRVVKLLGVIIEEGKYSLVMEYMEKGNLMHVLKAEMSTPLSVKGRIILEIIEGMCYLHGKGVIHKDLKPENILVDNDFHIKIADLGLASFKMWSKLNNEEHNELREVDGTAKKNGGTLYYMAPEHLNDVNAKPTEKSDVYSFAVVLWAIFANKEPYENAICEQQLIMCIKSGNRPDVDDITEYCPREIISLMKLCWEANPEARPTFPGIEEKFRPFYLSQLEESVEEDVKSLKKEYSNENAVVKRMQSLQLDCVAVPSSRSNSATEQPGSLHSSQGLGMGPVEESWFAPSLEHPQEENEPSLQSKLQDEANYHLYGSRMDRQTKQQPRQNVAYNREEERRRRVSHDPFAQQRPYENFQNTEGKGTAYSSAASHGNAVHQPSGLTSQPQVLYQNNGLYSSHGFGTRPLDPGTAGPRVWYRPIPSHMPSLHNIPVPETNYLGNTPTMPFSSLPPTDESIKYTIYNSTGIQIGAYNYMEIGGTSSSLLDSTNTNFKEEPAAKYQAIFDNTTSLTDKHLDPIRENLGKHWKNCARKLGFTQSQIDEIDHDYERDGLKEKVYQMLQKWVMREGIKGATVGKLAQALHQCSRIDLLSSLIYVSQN
SMILES,test,conditions,remaining binding
O=C(N1CCS(=O)(=O)CC1)N1C[C@H](c2ccc(OC(F)(F)F)cc2)C[C@H](c2nc(C3CC3)no2)C1,"cell-free assay, competition with immobilised ligand",1 µM,100%
O=C(c1ccc(Nc2ncc(Cl)c(-c3cc4ccccc4s3)n2)cc1)N1CCC(N2CCCC2)CC1,"binding, competition with immobilised ligand",1 µM,2.5%
CN(c1nccc(-c2cnn3ncccc23)n1)C1CC1,binding,1 µM,100%
CNCc1ccccc1-c1csc([C@@H](C)Nc2nc(C)nc3cc(OC)c(OC)cc23)c1,"cell-free assay, competition with immobilised ligand",1 µM,97%
O=C(NCCCN1CCOCC1)c1ccc(Nc2ncc(Cl)c(-c3ccc(Cl)s3)n2)cc1,"binding, competition with immobilised ligand",1 µM,45%
CN(C)c1nccc(-c2cnn3ncccc23)n1,binding,1 µM,98%
CCc1ccccc1C(=O)Nc1n[nH]c2c(C)c(F)c(C3C(C#N)=C(C)N(C)C(C)=C3C#N)cc12,"cell-free assay, competition with immobilised ligand",1 µM,100%
CNC(=O)[C@@H]1CC[C@@H](n2c(-c3ccc4cnccc4c3)nc3ccc(C(=O)NCc4cccc(C(N)=O)c4)cc32)C1,"binding, competition with immobilised ligand",1 µM,100%
Cc1cnc(Nc2ccc(C(=O)N3CCC(N4CCCC4)CC3)cc2)nc1-c1cc2ccccc2s1,"binding, competition with immobilised ligand",1 µM,1%
COc1ccnn2ncc(-c3ccnc(N(C)C)n3)c12,binding,1 µM,96%
CCCOc1ccc([C@@H]2[C@@H](C(=O)O)[C@H](c3ccc4c(c3)OCO4)CN2CC(=O)Nc2c(CC)cccc2CC)cc1,"cell-free assay, competition with immobilised ligand",1 µM,55%
O=C(NCC1CCOCC1)c1n[nH]cc1NC(=O)c1c(F)cccc1F,"binding, competition with immobilised ligand",1 µM,94%
CCCCN(CCCC)C(=O)CN1C[C@@H](c2cc(OC)c3c(c2)OCO3)[C@H](C(=O)O)[C@H]1CC(C)(C)CCC,"cell-free assay, competition with immobilised ligand",1 µM,100%
Cc1cnn2ncc(-c3ccnc(N(C)C)n3)c2c1,binding,1 µM,100%
FC(F)(F)Oc1cccc(-c2cnc3ccc(-c4ccncc4)nn23)c1,"binding, competition with immobilised ligand",5 µM,81%
COc1cnc(Nc2cccc(S(N)(=O)=O)c2)nc1N1CCN(c2ccccc2)C(=O)C1,"binding, competition with immobilised ligand",1 µM,100%
COc1cc(-c2cn(C3CCc4c(F)cccc4N(CC(F)(F)F)C3=O)nn2)ccc1-n1cnc(C)c1 (stereo not drawn),"cell-free assay, competition with immobilised ligand",1 µM,100%
N[C@@H]1CCN(c2nccc(-c3cnn4ncccc34)n2)C1,binding,1 µM,100%
